In ChEMBL document CHEMBL1926520, “13,13-Dimethyl-des-C,D analogues of (20S)-1α,25-dihydroxy-2-methylene-19-norvitamin D₃ (2MD): total synthesis, docking to the VDR, and biological evaluation” (Bioorg Med Chem, 2011):
pEC50, pKi: −log10 of the molar value.

Legend:
HL-60 [1] = experiment: Induction of human HL60 cell differentiation after 4 days by nitro blue tetrazolium reduction assay relative to 1alpha,25(OH)2D3; assay type: functional
Summary of the method: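 HL-60 cells were grown in RPMI-1640 with 10% FBS at 37 °C and 5% CO2, plated at 1.2×10^5 cells/plate, and treated in duplicate 18 h later (ethanol <0.2% final). After 4 days, NBT reduction was scored by counting formazan-positive cells among 200. […] The experiment was repeated 2–3 times.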

Vitamin D3 receptor [2] = molecular target: T1, Vitamin D3 receptor (Rattus norvegicus, UniProt P13053); experiment: Agonist activity at rat VDR in ROS 17/2.8 cells transfected with Cyp24a1 reporter plasmid assessed as increase in Cyp24a1 transcription after 16 hrs by luciferase reporter gene assay; assay type: functional, cell-based
T1 sequence (P13053 whole entry): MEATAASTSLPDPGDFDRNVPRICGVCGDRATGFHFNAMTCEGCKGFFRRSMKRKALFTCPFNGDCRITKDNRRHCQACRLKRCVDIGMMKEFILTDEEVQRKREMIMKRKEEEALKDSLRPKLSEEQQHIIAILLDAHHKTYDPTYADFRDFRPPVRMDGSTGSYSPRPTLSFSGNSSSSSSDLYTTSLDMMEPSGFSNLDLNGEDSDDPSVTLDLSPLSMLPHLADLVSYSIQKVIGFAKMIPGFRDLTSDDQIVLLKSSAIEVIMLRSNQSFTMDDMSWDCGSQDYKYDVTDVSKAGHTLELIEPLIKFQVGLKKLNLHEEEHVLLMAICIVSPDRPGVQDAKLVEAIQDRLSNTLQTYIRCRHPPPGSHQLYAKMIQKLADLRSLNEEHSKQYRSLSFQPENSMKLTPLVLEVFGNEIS
Summary of the method: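 ROS 17/2.8 osteosarcoma (bone) cells stably carrying a Cyp24a1 promoter–luciferase reporter were given a range of doses. Cells were harvested 16 h after dosing and luciferase was read on a luminometer. Duplicates were run on two–three separate occasions.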

Rattus norvegicus [3] = experiment: Calcium mobilization in vitamin-D deficient weanling rat bone assessed as increase in serum calcium level at 2.1 ug/kg, ip administered daily for 7 consecutive days measured 24 hrs after last dose relative to vehicle treated control; assay type: functional
Summary of the method: (§1)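 Vitamin D-deficient rats were kept on a low-calcium diet and in the final week dosed ip once daily for 7 consecutive days in 0.1 ml propylene glycol/ethanol (95:5). Controls received vehicle only. Serum Ca (mg/dL) was measured 24 h after the last dose and reported as the increase over vehicle-treated rats, average ± SEM, with 5–6 rats per group.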

Rattus norvegicus [4] = experiment: Calcium mobilization in vitamin-D deficient weanling rat bone assessed as increase in serum calcium level at 19 ug/kg, ip administered daily for 7 consecutive days measured 24 hrs after last dose relative to vehicle treated control; assay type: functional; summary of the method: as §1
Rattus norvegicus [5] = experiment: Calcium mobilization in vitamin-D deficient weanling rat bone assessed as increase in serum calcium level at 6.5 ug/kg, ip administered daily for 7 consecutive days measured 24 hrs after last dose relative to vehicle treated control; assay type: functional; summary of the method: as §1
Rattus norvegicus [6] = experiment: Calcium mobilization in vitamin-D deficient weanling rat bone assessed as increase in serum calcium level at 97 ug/kg, ip administered daily for 7 consecutive days measured 24 hrs after last dose relative to vehicle treated control; assay type: functional; summary of the method: as §1
Rattus norvegicus [7] = experiment: Calcium transport in vitamin-D deficient weanling rat intestine assessed as intestinal calcium level at 2.1 ug/kg, ip administered daily for 7 consecutive days measured 24 hrs after last dose; assay type: functional
Summary of the method: (§2)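 Vitamin D-deficient rats were kept on a low-calcium diet and dosed ip daily for 7 consecutive days in the last week, in 0.1 ml propylene glycol/ethanol (95:5), with vehicle-only controls. Measurements were taken 24 h after the final dose. Intestinal calcium transport was expressed as the rise in serosal/mucosal (S/M) ratio over vehicle, average ± SEM, with 5–6 rats per group.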

Rattus norvegicus [8] = experiment: Calcium transport in vitamin-D deficient weanling rat intestine assessed as intestinal calcium level at 19 ug/kg, ip administered daily for 7 consecutive days measured 24 hrs after last dose; assay type: functional; summary of the method: as §2
Rattus norvegicus [9] = experiment: Calcium transport in vitamin-D deficient weanling rat intestine assessed as intestinal calcium level at 6.5 ug/kg, ip administered daily for 7 consecutive days measured 24 hrs after last dose; assay type: functional; summary of the method: as §2
Rattus norvegicus [10] = experiment: Calcium transport in vitamin-D deficient weanling rat intestine assessed as intestinal calcium level at 97 ug/kg, ip administered daily for 7 consecutive days measured 24 hrs after last dose; assay type: functional; summary of the method: as §2
HL-60 [11] = experiment: Induction of human HL60 cell differentiation after 4 days by nitro blue tetrazolium reduction assay; assay type: functional, cell-based; details: HL-60, 96 h
Vitamin D3 receptor [12] = molecular target: T1, Vitamin D3 receptor; experiment: Displacement of [3H]-1alpha,25(OH)2D3 from recombinant rat VDR by scintillation counting
Summary of the method: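 It was incubated overnight on ice with 1 nM final [3H]-1α,25(OH)2D3 plus unlabeled ligand in ethanol (<10% final). Bound ligand was collected on hydroxylapatite, washed and counted by scintillation. […] Duplicates were run on two–three occasions.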

Rattus norvegicus [13] = experiment: Calcium mobilization in vitamin-D deficient weanling rat bone assessed as increase in serum calcium level at 1.9 ug/kg, ip administered daily for 7 consecutive days measured 24 hrs after last dose relative to vehicle treated control; assay type: functional; summary of the method: as §1
Rattus norvegicus [14] = experiment: Calcium mobilization in vitamin-D deficient weanling rat bone assessed as increase in serum calcium level at 5.7 ug/kg, ip administered daily for 7 consecutive days measured 24 hrs after last dose relative to vehicle treated control; assay type: functional; summary of the method: as §1
Rattus norvegicus [15] = experiment: Calcium mobilization in vitamin-D deficient weanling rat bone assessed as increase in serum calcium level at 22.8 ug/kg, ip administered daily for 7 consecutive days measured 24 hrs after last dose relative to vehicle treated control; assay type: functional; summary of the method: as §1
Rattus norvegicus [16] = experiment: Calcium mobilization in vitamin-D deficient weanling rat bone assessed as increase in serum calcium level at 0.2 ug/kg, ip administered daily for 7 consecutive days measured 24 hrs after last dose relative to vehicle treated control; assay type: functional; summary of the method: as §1
Rattus norvegicus [17] = experiment: Calcium mobilization in vitamin-D deficient weanling rat bone assessed as increase in serum calcium level at 0.7 ug/kg, ip administered daily for 7 consecutive days measured 24 hrs after last dose relative to vehicle treated control; assay type: functional; summary of the method: as §1
Rattus norvegicus [18] = experiment: Calcium transport in vitamin-D deficient weanling rat intestine assessed as intestinal calcium level at 0.2 ug/kg, ip administered daily for 7 consecutive days measured 24 hrs after last dose; assay type: functional; summary of the method: as §2
Rattus norvegicus [19] = experiment: Calcium transport in vitamin-D deficient weanling rat intestine assessed as intestinal calcium level at 0.7 ug/kg, ip administered daily for 7 consecutive days measured 24 hrs after last dose; assay type: functional; summary of the method: as §2

| SMILES | Ratio EC50 (HL-60 [1]) | pEC50 (Vitamin D3 receptor [2]) | Activity (Rattus norvegicus [3]) [mg/dL] | Activity (Rattus norvegicus [4]) [mg/dL] | Activity (Rattus norvegicus [5]) [mg/dL] | Activity (Rattus norvegicus [6]) [mg/dL] | Activity (Rattus norvegicus [7]) [mg/dL] | Activity (Rattus norvegicus [8]) [mg/dL] | Activity (Rattus norvegicus [9]) [mg/dL] | Activity (Rattus norvegicus [10]) [mg/dL] | pEC50 (HL-60 [11]) | pKi (Vitamin D3 receptor [12]) | Activity (Rattus norvegicus [13]) [mg/dL] | Activity (Rattus norvegicus [14]) [mg/dL] | Activity (Rattus norvegicus [15]) [mg/dL] | Activity (Rattus norvegicus [16]) [mg/dL] | Activity (Rattus norvegicus [17]) [mg/dL] | Activity (Rattus norvegicus [18]) [mg/dL] | Activity (Rattus norvegicus [19]) [mg/dL] |
| --- | --- | --- | --- | --- | --- | --- | --- | --- | --- | --- | --- | --- | --- | --- | --- | --- | --- | --- | --- |
| C=C1[C@H](O)CC(=C/C=C/CC(C)(C)C[C@@H](C)CCCC(C)(C)O)C[C@H]1O | 2 | 8.70 | 0.2 | 0.4 | 0.6 | 0.3 | 0 | 1 | 0.4 | 2.6 | 8.22 | 8.70 | – | – | – | – | – | – | – |
| C=C1[C@H](O)CC(=C/C=C\CC(C)(C)C[C@@H](C)CCCC(C)(C)O)C[C@H]1O | – | 7.52 | – | – | 0.2 | – | – | – | 0.1 | – | – | 8.00 | – | – | – | – | – | – | – |
| C=C1[C@H](O)CC(=C/C=C/CCC[C@@H](C)CCCC(C)(C)O)C[C@H]1O | 100 | – | – | – | – | – | – | – | – | – | – | – | -0.2 | 0.1 | 0.2 | – | – | – | – |
| C=C1/C(=C\C=C2/CCC[C@]3(C)[C@@H]([C@H](C)CCCC(C)(C)O)CC[C@@H]23)C[C@@H](O)C[C@@H]1O [CALCITRIOL] | – | – | 1.9 | 3.9 | – | – | 4.2 | 5.9 | – | – | – | – | – | – | – | 0.5 | 1.3 | 4.2 | 2.8 |
